Experimental findings from ChEMBL document CHEMBL3785082, “(±)-Homocrepidine A, a Pair of Anti-inflammatory Enantiomeric Octahydroindolizine Alkaloid Dimers from Dendrobium crepidatum” (J Nat Prod, 2016) are described below.

Activity calls are given as the source filed them. No cut-off for these calls is given here. A value given as a limit tells only on which side of the number the result lay.

Data set [1] can be described thus: Inhibition of L-rhamnosidase (unknown origin).
Data set [2] can be described thus: Cytotoxicity against mouse RAW264.7 cells assessed as inhibition of cell viability at 100 uM by MTT assay. Format: cell-based. The conditions noted are these: read-out: INH. The essentials: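 Same RAW 264.7 culture and plating as the nitrite assay: compounds in 0.1% DMSO added 1 h before LPS (5 μg/mL solution), then 20 h incubation. Viability read by standard MTT assay. At least triplicate.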

Data set [3] deals with RAW264.7. The experiment in a line: Antiinflammatory activity in mouse RAW264.7 cells assessed as inhibition of LPS-induced NO production at 100 uM preincubated for 1 hr followed by LPS stimulation measured after 20 hrs by Griess assay. Format: functional, cell-based. The essentials: (§1)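 RAW 264.7 cells in DMEM with 10% FBS, penicillin/streptomycin, 2 mM L-glutamine and 1 mM nonessential amino acids, seeded at 4 × 10^5 cells/well, settled 4 h at 37 °C, 5% CO2. Compounds in 0.1% DMSO (final 0.1–100 μM) added 1 h before LPS (5 μg/mL solution). After a further 20 h, supernatant mixed 1:1 with Griess reagent for 5 min, A540 read. At least triplicate; indomethacin as reference.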
For orientation: The Griess reaction detects nitrite, a stable product of nitric oxide.

For data set [4], the system named is RAW264.7. The data set is described as follows: Antiinflammatory activity in mouse RAW264.7 cells assessed as inhibition of LPS-induced iNOS overexpression at 5 uM after 24 hrs by Western blot analysis. Format: functional, cell-based. In outline:
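RAW 264.7 cells pretreated with 5 μg/mL LPS or solvent, then exposed to 5 μM compound for 24 h. Lysed in cold buffer with 1% PMSF; protein by Bradford, 25 μg run on SDS-PAGE, blotted to nitrocellulose, blocked in 5% milk/TBS-Tween 60 min. Anti-iNOS overnight at 4 °C, HRP secondary 1 h, ECL on film; densitometry normalized to β-actin. Mean ± SD, n = 3–5.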
A general note: In western blotting, separated proteins are transferred to a membrane and probed.

Data set [5] has as its system RAW264.7. The data set is described as follows: Antiinflammatory activity in mouse RAW264.7 cells assessed as inhibition of LPS-induced NO production preincubated for 1 hr followed by LPS stimulation measured after 20 hrs by Griess assay. It is filed as functional, cell-based. In outline: as §1

In general, Ki refers to the dissociation constant of the complex between target and ligand, obtained from inhibition or displacement. Lower therefore signals a stronger hold on the target. Take `O[C@@H]1[C@@H]2[C@@H](O)CCCN2C[C@@H]1O`: in data set [1], the Ki was 0.45 µM.

As for `CC(=O)[C@H]1[C@@H]2CC[C@H]3C[C@@H](C)[C@](O)(c4ccccc4)[C@H](C[C@@]1(C)O)N32`, the cytotoxicity at 100 µM in data set [2] was below 10%. Besides, the inhibition entry in the data set with RAW264.7 [3] was “inactive”.

As a reminder, the IC50 is the midpoint of a concentration-inhibition curve. As for `CC1CC2CCCN2C(CC(=O)CC2N3CCCC3CC(C)C2(O)c2ccccc2)C1(O)c1ccccc1` (racemic), the inhibition result in the data set on RAW264.7 [4] is “inactive”. For the same compound, in data set [2], the cytotoxicity at 100 µM is below 10%. The IC50 with RAW264.7 [5] was 14.7 µM.

Consider `C[C@H]1C[C@H]2CCCN2[C@@H](CC(=O)C[C@@H]2N3CCC[C@@H]3C[C@H](C)[C@@]2(O)c2ccccc2)[C@]1(O)c1ccccc1`, for which, in the data set on RAW264.7 [4], the inhibition entry was “Active”. For the same compound, in the data set with RAW264.7 [5], the IC50 was determined as 3.6 µM.

`C[C@@H]1C[C@@H]2CCCN2[C@H](CC(=O)C[C@H]2N3CCC[C@H]3C[C@@H](C)[C@]2(O)c2ccccc2)[C@@]1(O)c1ccccc1`: the inhibition entry in the data set on RAW264.7 [4] was “inactive”. Further, the IC50 in the data set with RAW264.7 [5] is 22.8 µM.

On to `CC(=O)CCCC[C@H]1C[C@@H](C)[C@@](O)(c2ccccc2)CN1`, for which the cytotoxicity at 100 µM in data set [2] was below 10%. Also, the IC50 in the data set with RAW264.7 [5] was determined as 27.6 µM.
